One block for each compound: values may come before it. The source made the active and inactive calls. No cut-off for these calls is given here.
Experiments:
Rattus norvegicus [1] = assay: Increase of Apolipoprotein A-I level in cholesterol-fed male rats at 63 mg/kg/day relative to control; assay type: functional
Outline: (§1)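 Drug mixed into diet, fed ad libitum for 8 days to groups of six male Sprague–Dawley rats on a cholesterol diet. Serum Apo A-I measured by SDS–polyacrylamide gel electrophoresis or by rat competition ELISA. Reported as % change versus untreated controls, with significance set at p < 0.05.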

Rattus norvegicus [2] = assay: Increase of HDL level in cholesterol-fed male rats by FPLC method at 63 mg/kg/day relative to control; assay type: functional
Outline: (§2)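 Groups of six male Sprague–Dawley rats on a cholesterol diet received drug in the diet, ad libitum, for 8 days. Serum lipoproteins separated by FPLC, adapted for robotic automation, and cholesterol quantitated enzymatically by colorimetry. HDL given as % change versus untreated controls, with significance set at p < 0.05.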

Rattus norvegicus [3] = assay: Increase of total cholesterol level in cholesterol-fed male rats at 63 mg/kg/day relative to control; assay type: functional
Outline: (§3)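 Dietary (ad libitum) dosing of groups of six male Sprague–Dawley rats on a cholesterol diet for 8 days. Serum total cholesterol was quantitated enzymatically by a colorimetric method and expressed as % change relative to untreated controls, with significance at p < 0.05.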

Rattus norvegicus [4] = species: Rattus norvegicus; assay: Increase in liver enzyme Alkaline phosphatase; assay type: functional; design: concentration or dose not given beside the values
Rattus norvegicus [5] = assay: Weight gain in cholesterol-fed male rats at 63 mg/kg/day relative to control; assay type: functional
Outline: (§4)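 Groups of six male Sprague–Dawley rats on a cholesterol diet received the compound in the diet, ad libitum, over 8 days. Body weight gain is reported as % change relative to untreated controls.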

Rattus norvegicus [6] = assay: Triglyceride level in cholesterol-fed male rats at 63 mg/kg/day relative to control; assay type: functional
Outline: (§5)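 Male Sprague–Dawley rats on a cholesterol diet, in groups of six, received the compound in the diet ad libitum for 8 days. Serum triglycerides are expressed as % change relative to untreated controls, with significance at p < 0.05 versus controls.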

Rattus norvegicus [7] = assay: Increase of HDL level in cholesterol-fed male rats by ultracentrifugation method at 63 mg/kg/day relative to control; assay type: functional
Outline: (§6)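 Cholesterol-fed male Sprague–Dawley rats, six per group, given drug in the diet ad libitum for 8 days. Serum lipoproteins separated by classical ultracentrifugation and HDL cholesterol measured by an enzymatic colorimetric method. Expressed as % change versus untreated controls, with significance set at p < 0.05.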

Rattus norvegicus [8] = assay: Increase of Apolipoprotein A-I level in cholesterol-fed male rats at 78 mg/kg/day relative to control; assay type: functional; outline: as §1
Rattus norvegicus [9] = assay: Increase of HDL level in cholesterol-fed male rats by ultracentrifugation method at 78 mg/kg/day relative to control; assay type: functional
Outline: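 Compound given in the diet, ad libitum, to groups of six male Sprague–Dawley rats on a cholesterol diet for 8 days. Serum lipoproteins were separated by classical ultracentrifugation, and HDL cholesterol was quantitated by an enzymatic colorimetric method. Results are reported as % change relative to untreated controls, with significance at p < 0.05 versus controls.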

Rattus norvegicus [10] = assay: Weight gain in cholesterol-fed male rats at 78 mg/kg/day relative to control; assay type: functional; outline: as §4
Rattus norvegicus [11] = assay: Increase of total cholesterol level in cholesterol-fed male rats at 78 mg/kg/day relative to control; assay type: functional; outline: as §3
Rattus norvegicus [12] = assay: Triglyceride level in cholesterol-fed male rats at 78 mg/kg/day relative to control; assay type: functional; outline: as §5
Rattus norvegicus [13] = assay: Increase of HDL level in cholesterol-fed male rats by FPLC method at 78 mg/kg/day relative to control; assay type: functional; outline: as §2
Rattus norvegicus [14] = assay: Increase of Apo A-I level in cholesterol-fed male rats at 50 mg/kg/day relative to control; assay type: functional; outline: as §1
Rattus norvegicus [15] = assay: Increase of HDL level in cholesterol-fed male rats by ultracentrifugation method at 50 mg/kg/day relative to control; assay type: functional; outline: as §6
Hamster [16] = assay: Increase of HDL cholesterol in normal-fed hamster at 45 mg/kg/day; assay type: functional, organism-based; conditions: Cricetinae
Rattus norvegicus [17] = assay: Increase of HDL level in cholesterol-fed male rats by FPLC method at 50 mg/kg/day relative to control; assay type: functional; outline: as §2
Rattus norvegicus [18] = assay: Triglyceride level in cholesterol-fed male rats at 50 mg/kg/day relative to control; assay type: functional; outline: as §5
Hamster [19] = assay: Increase of HDL cholesterol in chow-fed hamster at 45 mg/kg/day; assay type: functional, organism-based; conditions: Cricetulus griseus
Rattus norvegicus [20] = assay: Increase of total cholesterol level in cholesterol-fed male rats at 50 mg/kg/day relative to control; assay type: functional; outline: as §3
Canis familiaris = assay: Increase of HDL cholesterol in normal-fed dog at 250 mg/kg/day; assay type: functional, organism-based; conditions: Canis lupus familiaris
Rattus norvegicus [21] = assay: Increase of HDL cholesterol in normal-fed rat at 50 mg/kg/day; assay type: functional
Rattus norvegicus [22] = assay: Weight gain in cholesterol-fed male rats at 50 mg/kg/day relative to control; assay type: functional; outline: as §4
Rattus norvegicus [23] = species: Rattus norvegicus; assay: Increase in liver enzyme Aspartate aminotransferase; assay type: functional; design: concentration or dose not given beside the values
[24] = biological target: T1, Peroxisome proliferator-activated receptor alpha (Rattus norvegicus, UniProt P37230); assay: Activity against PPAR-alpha
T1 sequence (P37230 whole entry): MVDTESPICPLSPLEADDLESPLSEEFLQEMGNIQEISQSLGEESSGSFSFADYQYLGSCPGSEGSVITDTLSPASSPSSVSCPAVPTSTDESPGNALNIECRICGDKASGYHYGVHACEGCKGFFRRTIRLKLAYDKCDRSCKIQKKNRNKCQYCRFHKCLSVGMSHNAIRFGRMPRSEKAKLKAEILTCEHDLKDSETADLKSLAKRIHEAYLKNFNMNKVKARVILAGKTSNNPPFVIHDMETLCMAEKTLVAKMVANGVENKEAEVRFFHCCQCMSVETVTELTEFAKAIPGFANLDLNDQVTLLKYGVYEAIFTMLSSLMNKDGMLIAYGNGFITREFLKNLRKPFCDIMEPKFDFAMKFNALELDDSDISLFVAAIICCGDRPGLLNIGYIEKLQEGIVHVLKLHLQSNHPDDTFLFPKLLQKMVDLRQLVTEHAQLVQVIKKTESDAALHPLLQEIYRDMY

[25] = biological target: T2, Peroxisome proliferator-activated receptor delta (Homo sapiens, UniProt Q03181); assay: Activity against PPAR-delta
T2 sequence (Q03181 whole entry): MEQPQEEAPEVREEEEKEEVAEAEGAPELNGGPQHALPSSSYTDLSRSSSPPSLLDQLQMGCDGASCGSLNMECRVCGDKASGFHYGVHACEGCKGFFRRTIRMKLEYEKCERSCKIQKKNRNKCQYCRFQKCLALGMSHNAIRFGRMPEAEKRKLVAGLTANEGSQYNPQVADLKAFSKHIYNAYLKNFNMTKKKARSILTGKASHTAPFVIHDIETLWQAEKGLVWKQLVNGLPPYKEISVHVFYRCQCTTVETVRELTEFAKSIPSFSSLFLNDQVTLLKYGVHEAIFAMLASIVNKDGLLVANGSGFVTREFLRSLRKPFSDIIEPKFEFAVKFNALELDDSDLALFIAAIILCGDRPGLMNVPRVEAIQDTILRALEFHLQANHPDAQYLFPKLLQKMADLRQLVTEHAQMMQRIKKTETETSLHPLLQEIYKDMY

Structure (SMILES): CCC/N=C(\S)Nc1cc(Br)ccc1C
Activity (Rattus norvegicus [1]): 46%
Activity (Rattus norvegicus [2]): 306%
Activity (Rattus norvegicus [3]): 47%
Activity (Rattus norvegicus [4]): 44%
Activity (Rattus norvegicus [5]): -29%
Activity (Rattus norvegicus [6]): -53%
Activity (Rattus norvegicus [7]): 142%

Structure (SMILES): CCC/N=C(\S)Nc1cc(Cl)ccc1OC
Activity (Rattus norvegicus [8]): 58%
Activity (Rattus norvegicus [9]): 99%
Activity (Rattus norvegicus [4]): 44%
Activity (Rattus norvegicus [10]): -6%
Activity (Rattus norvegicus [11]): 49%
Activity (Rattus norvegicus [12]): -43%
Activity (Rattus norvegicus [13]): 97%

Structure (SMILES): Cc1ccc(C)c(OCCCC(C)(C)C(=O)O)c1 [GEMFIBROZIL]
Activity (Rattus norvegicus [14]): 54%
Activity (Rattus norvegicus [15]): 104%
Activity (Hamster [16]): inactive
Activity (Rattus norvegicus [17]): 139%
Activity (Rattus norvegicus [18]): -29%
Activity (Hamster [19]): inactive
Activity (Rattus norvegicus [20]): -23%
Activity (Canis familiaris): inactive
Activity (Rattus norvegicus [21]): 25%
Activity (Rattus norvegicus [22]): 2%

EC50 [24]: > 100 µM
EC50 [25]: > 100 µM
Structure (SMILES): CC[C@@H]1CCCCN1/C(S)=N/c1cc(Cl)ccc1C
Activity (Rattus norvegicus [1]): 30%
Activity (Rattus norvegicus [2]): 614%
Activity (Rattus norvegicus [3]): 167%
Activity (Rattus norvegicus [4]): 105%
Activity (Rattus norvegicus [5]): -105%
Activity (Rattus norvegicus [23]): 80%
Activity (Rattus norvegicus [6]): -54%
Activity (Rattus norvegicus [7]): 129%

From ChEMBL document CHEMBL1148541, “Biological evaluation of 1-alkyl-3-phenylthioureas as orally active HDL-elevating agents” (Bioorg Med Chem Lett, 2006)
